In ChEMBL document CHEMBL1153208, “Identification of a new class of small molecule C5a receptor antagonists” (Bioorg Med Chem Lett, 2010) one finds IC50 and EC50 data, which are given here for 12 molecules.

In general, IC50 refers to the concentration that gives 50% inhibition. The term EC50 denotes the midpoint of the concentration-response curve.

Test [1] concerns the target T1, C5a anaphylatoxin chemotactic receptor 1 (Homo sapiens, UniProt P21730).
T1 sequence (P21730 whole entry): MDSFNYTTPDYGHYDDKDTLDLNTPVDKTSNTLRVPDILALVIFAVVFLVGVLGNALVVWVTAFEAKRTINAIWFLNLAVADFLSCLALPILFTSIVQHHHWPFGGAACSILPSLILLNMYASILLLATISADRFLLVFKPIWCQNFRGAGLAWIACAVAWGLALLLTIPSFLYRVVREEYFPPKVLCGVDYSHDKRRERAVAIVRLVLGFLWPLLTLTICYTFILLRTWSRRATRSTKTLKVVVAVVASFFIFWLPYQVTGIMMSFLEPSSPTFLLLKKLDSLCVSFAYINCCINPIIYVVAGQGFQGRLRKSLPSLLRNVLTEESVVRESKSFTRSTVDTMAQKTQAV
Briefly: Antagonist activity at human C5a receptor expressed in CHO cells co-expressed with Galpha16 assessed as inhibition of anaphylatoxin C5a-induced intracellular calcium accumulation after 10 mins by FLIPR assay. The format is functional, cell-based. For orientation: Calcium assays in cells follow changes in intracellular calcium, usually with a dye or a luminescent sensor.

Test [2] addresses T1, C5a anaphylatoxin chemotactic receptor 1. Briefly: Displacement of [125I]human anaphylatoxin C5a from human C5a receptor expressed in CHO cells co-expressed with Galpha16 after 1 hr. The format is cell-based. The essentials: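 Intact CHO-Gα16-C5aR cells plated at 50,000/well in growth medium with 10% FBS the day before. Medium replaced by HBSS + 20 mM HEPES + 0.1% BSA. Compound added for 10 min at rt, then 0.6 nM 125I-hC5a for 1 h at rt. Cells washed eight times with PBS + 1 mM CaCl2 + 0.1% BSA on a harvester.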

Test [3] shares this target. Briefly: Agonist activity at human C5a receptor expressed in CHO cells co-expressed with Galpha16 assessed as effect on anaphylatoxin C5a-induced intracellular calcium accumulation after 10 mins by FLIPR assay. It is filed as functional, cell-based.
Test [4] shares this target. In words: Antagonist activity at C5a receptor in human PMNC assessed as inhibition of anaphylatoxin C5a-induced intracellular calcium accumulation after 10 mins by FLIPR assay. The format is functional, cell-based. In short, it runs like this: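 Human neutrophils purified from whole blood on a Ficoll gradient, resuspended in Ca3 dye and plated at 50,000 cells/well in HBSS + 20 mM HEPES + 0.1% BSA. After 1 h at 37 °C, 5% CO2, compound added for 10 min, then 10 nM hC5a. Calcium response recorded on FLIPR.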

The nature of test [5]: Inhibition of anaphylatoxin C5a-induced chemotaxis in human PMNC. The format is functional.
In test [6] the test system is Blood. Briefly: Inhibition of anaphylatoxin C5a-induced PMNC shape changes in human whole blood treated 10 mins before anaphylatoxin C5a-induced challenge measured after 40 mins by FACS analysis. It is filed as functional, tissue-based. The essentials: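 Whole-blood assay. After stimulation, cells fixed with ice-cold 1% paraformaldehyde, then red cells lysed in ice-cold hypotonic buffer for 40 min on ice. Neutrophils gated by forward and side scatter on a flow cytometer. Shape change read as the rise in autofluorescence on the FL2-H channel.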
In general terms: Flow cytometry measures light scatter and fluorescence of single cells or particles in a stream.

The target in test [7] is T2, C-X-C chemokine receptor type 3 (Homo sapiens, UniProt P49682).
T2 sequence (P49682 whole entry): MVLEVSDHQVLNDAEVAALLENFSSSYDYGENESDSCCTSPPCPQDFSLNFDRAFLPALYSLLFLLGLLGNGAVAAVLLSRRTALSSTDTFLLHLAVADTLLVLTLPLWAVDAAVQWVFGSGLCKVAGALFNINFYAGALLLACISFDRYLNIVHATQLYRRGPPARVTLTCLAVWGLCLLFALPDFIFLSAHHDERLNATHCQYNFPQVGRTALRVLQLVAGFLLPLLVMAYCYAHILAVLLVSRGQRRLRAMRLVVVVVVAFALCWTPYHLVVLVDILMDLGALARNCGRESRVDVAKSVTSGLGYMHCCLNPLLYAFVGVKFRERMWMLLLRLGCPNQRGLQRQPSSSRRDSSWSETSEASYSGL
In words: Inhibition of CXCR3 in human T cells. The format is cell-based, T-cell.

Test [8] has as its target C-X-C chemokine receptor type 4 (Homo sapiens, UniProt P61073). In words: Inhibition of CXCR4 in human T cells. The format is cell-based, T-cell.
Test [9] concerns the target P2Y purinoceptor 2 (Homo sapiens, UniProt P41231). In words: Inhibition of human P2Y2 receptor expressed in CHO cells. It is filed as cell-based.

Each structure is given as a SMILES string.

Chain of P2Y purinoceptor 2 (P41231 whole entry): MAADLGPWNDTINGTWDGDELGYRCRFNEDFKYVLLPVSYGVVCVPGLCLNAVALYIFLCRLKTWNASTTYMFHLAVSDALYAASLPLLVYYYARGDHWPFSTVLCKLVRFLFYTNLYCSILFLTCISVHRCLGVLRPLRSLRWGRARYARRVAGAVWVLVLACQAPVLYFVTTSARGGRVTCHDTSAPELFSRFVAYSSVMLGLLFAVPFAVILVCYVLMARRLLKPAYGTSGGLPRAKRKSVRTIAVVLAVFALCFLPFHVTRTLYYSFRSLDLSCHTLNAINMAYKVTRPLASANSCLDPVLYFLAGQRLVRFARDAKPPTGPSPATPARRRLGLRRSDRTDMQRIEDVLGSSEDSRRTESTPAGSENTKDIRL
Chain of C-X-C chemokine receptor type 4 (P61073 whole entry): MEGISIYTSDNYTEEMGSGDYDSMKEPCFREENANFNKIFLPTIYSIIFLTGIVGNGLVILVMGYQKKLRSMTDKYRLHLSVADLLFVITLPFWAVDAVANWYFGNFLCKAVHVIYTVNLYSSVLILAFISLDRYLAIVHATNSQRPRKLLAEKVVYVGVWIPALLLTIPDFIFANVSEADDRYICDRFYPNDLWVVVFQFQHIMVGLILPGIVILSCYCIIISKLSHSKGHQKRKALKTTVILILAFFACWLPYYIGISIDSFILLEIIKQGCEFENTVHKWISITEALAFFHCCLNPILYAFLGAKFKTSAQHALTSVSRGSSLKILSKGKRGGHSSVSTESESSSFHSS

In the case of `CN(c1ccccc1N(C)S(=O)(=O)c1ccccc1)S(=O)(=O)c1ccccc1`, the IC50 in test [1] and in test [2] was more than 60 µM each time. For the same molecule, the EC50 in [3] was more than 60 µM.
In the case of `Cc1ccc(S(=O)(=O)N(C)c2ccc(Cl)cc2C(=O)c2ccccc2)cc1`, the figures for the IC50 in [1] and in test [2] were more than 60 µM and 8.7 µM, respectively. The EC50 in test [3] was more than 60 µM.
For `Cc1ccc(S(=O)(=O)N(C)c2ccccc2N(C)S(=O)(=O)c2ccc(C)cc2)cc1`, the IC50 in test [1] was 0.2 µM; in [2], 0.2 µM; in test [4] it was 0.0067 µM; in [5], 5.7 µM; in test [6], 27 µM; in test [7], more than 60 µM. The concentration for half-maximal inhibition (IC50) in test [8] and in [9] was more than 60 µM each time. In addition, the EC50 in [3] was more than 60 µM.
On to `Cc1ccc(S(=O)(=O)N(C)c2ccc(Br)cc2C(=O)c2ccccc2)cc1`, for which the values for the half-inhibitory concentration (IC50) in test [1] and in test [2] were more than 60 µM and 14.6 µM, respectively. Moreover, the EC50 in test [3] is more than 60 µM.
In the case of `Cc1ccc(S(=O)(=O)N2CCN(S(=O)(=O)c3ccc(C)cc3)CC2)cc1`, the IC50 in test [1] and in test [4] was more than 60 µM each time.
For `Cc1ccc(S(=O)(=O)N2Cc3ccccc3CN(S(=O)(=O)c3ccc(C)cc3)c3ccccc32)cc1`, the IC50 in test [1] and in [2] was more than 60 µM throughout. The EC50 in test [3] is more than 60 µM.
As for `Cc1ccc(S(=O)(=O)N(C)c2ccccc2C(=O)N2CCc3ccccc32)cc1`, the IC50 in [1] worked out at 38.3 µM; in test [2], 44.5 µM. In test [3], the EC50 was more than 60 µM.
In the case of `C=CCN(c1ccccc1N(CC=C)S(=O)(=O)c1ccc(C)cc1)S(=O)(=O)c1ccc(C)cc1`, the IC50 is 0.3 µM in [1]; 0.3 µM in test [2]; 0.059 µM in [4]; 2.5 µM in [5]; more than 60 µM in test [7]; more than 60 µM in test [8]. In addition, the IC50 in test [9] is more than 60 µM. Moreover, the EC50 in test [3] is more than 60 µM.
Turning to `Cc1ccc(S(=O)(=O)N(C)c2ccccc2C(=O)c2ccsc2)cc1`, the IC50 in test [1] was 0.6 µM; in test [2], 1.7 µM; in test [4], 0.4 µM; in test [5], more than 60 µM; in test [6], more than 60 µM; in test [7] it was more than 60 µM. Besides, the IC50 in test [8] and in test [9] was more than 60 µM in each case. Moreover, the EC50 in test [3] was more than 60 µM.
Take `Cc1ccc(S(=O)(=O)N2CCN(S(=O)(=O)c3ccc(C)cc3)c3ccccc32)cc1`: the IC50 in [1] and in test [2] was more than 60 µM throughout. In [3], the EC50 was more than 60 µM.
`Cc1ccc(S(=O)(=O)N(CCCN(c2ccccc2)S(=O)(=O)c2ccc(C)cc2)c2ccccc2)cc1`: the IC50 in [1] and in test [4] was more than 60 µM each time.
`CC(=O)c1ccccc1N(C)S(=O)(=O)c1ccc(C)cc1`: the IC50 in test [1] and in [2] was more than 60 µM each time. The concentration for a half-maximal effect (EC50) in [3] was more than 60 µM.
